# Sampled rows, rich in hits. Any-hit rate of the full collection: about 3.1%.
# OX1R antag-1: blocks the human orexin 1 receptor; O43613; OX1R-expressing cells, FRET antagonist read-out; inhibition, % at 6.6 µM; 330,000 compounds, 1.8% hits; in the data active means inhibition mostly above about 38%, no sharp cut-off; inactive means mostly below about 40%
# OX1R antag-2: blocks the human orexin 1 receptor; 330,000 compounds, 0.43% hits; inhibition, % at 5 µM; CHO/OX1R cells, Fluo-8 calcium fluorescence, orexin A; O43613;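 active means inhibition above its plate's threshold, mean inhibition of all tested compounds on the plate plus 3 SD, cut at about 37% in these data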
# CHO parental Ca: signal in parental CHO cells, OX1R antagonist counter-screen. parental CHO-K1, ATP-induced calcium, Fluo-8 fluorescence. inhibition, % at 5.6 µM. AID 463079. 330,000 compounds, 0.63% hits;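 active means inhibition above that plate's mean sample inhibition plus 3 SD, cut at about 26% in these data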
#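 Test system: parental CHO cells; detection: calcium-sensitive Fluo-8 fluorescence; evaluation: percent inhibition of calcium signal; also added: ATP as calcium-mobilizing challenge; repeats: one well per compound; control set: ATP-challenged DMSO wells low, unchallenged DMSO wells high; compound: single nominal dose of 5.6 µM per compound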
# GPR7 antag: antagonists of human GPR7 (neuropeptides B/W receptor 1); P48145; GPR7-expressing cells, fluorescence antagonist assay; inhibition, % at 4.4 µM; 290,000 compounds, 1.1% hits; in the data active means inhibition above about 16%, passing the limit was not always enough;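 further: cells stimulated with the agonist NPW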
# Target sequence (P48145 whole entry, looked up): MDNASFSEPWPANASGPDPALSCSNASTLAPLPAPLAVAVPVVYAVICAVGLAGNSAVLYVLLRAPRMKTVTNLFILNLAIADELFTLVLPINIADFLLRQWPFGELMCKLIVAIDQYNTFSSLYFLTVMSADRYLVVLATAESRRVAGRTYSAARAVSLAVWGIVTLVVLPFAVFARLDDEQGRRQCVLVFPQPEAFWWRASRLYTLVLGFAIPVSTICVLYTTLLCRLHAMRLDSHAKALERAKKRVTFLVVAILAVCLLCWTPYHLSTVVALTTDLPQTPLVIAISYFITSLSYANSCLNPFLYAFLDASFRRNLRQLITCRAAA
# GalR3 antagonist: blocks the human galanin receptor 3; O60755; HEK293 GalR3-CNG cAMP membrane potential fluorescence; galR3 body fused to GalR1 C-terminus; inhibition, % at 3 µM; 360,000 compounds, 0.44% hits; AID 651719;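 active means inhibition above the screen-wide average plus 3 SD, cut at about 13% in these data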;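 further: forskolin and galanin both at EC90 stimulate the cells; cAMP rise reported by CNG channel membrane potential dye signal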
# Target sequence (O60755 1-299 limits assumed): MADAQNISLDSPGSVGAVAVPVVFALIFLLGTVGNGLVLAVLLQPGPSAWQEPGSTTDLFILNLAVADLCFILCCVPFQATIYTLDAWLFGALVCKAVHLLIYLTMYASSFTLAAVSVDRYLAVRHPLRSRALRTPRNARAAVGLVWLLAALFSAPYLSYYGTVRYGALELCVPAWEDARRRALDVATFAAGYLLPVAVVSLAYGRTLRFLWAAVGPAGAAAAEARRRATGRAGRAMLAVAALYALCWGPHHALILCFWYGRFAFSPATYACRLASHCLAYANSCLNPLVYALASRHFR
# GPR7 antag cf: confirmation of human GPR7 antagonists. shares compounds with GPR7 antag. GPR7-expressing cells, calcium fluorescence antagonist mode. inhibition, % at 4.4 µM. 2,400 compounds, 52% hits. AID 1952; in the data active means inhibition above about 24%;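 further: stimulated with the GPR7 agonist NPW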
# MCHR1 antag: counter-screen for GPR7 antagonists: antagonists of human MCHR1. shares compounds with GPR7 antag. MCHR1-expressing cells, fluorescence antagonist assay. inhibition, % at 4.4 µM. 2,400 compounds, 62% hits. AID 2148; in the data active means inhibition above about 22%
# Numbers stand for hits; n = inactive; x = not tested or not shown.
SMILES,OX1R antag-1,OX1R antag-2,CHO parental Ca,GPR7 antag,GalR3 antagonist,GPR7 antag cf,MCHR1 antag
O=C(Nc1cccc(S(=O)(=O)N2CCCC2)c1)c1ccco1,n,n,n,x,n,x,x
COc1ccc(NC(=O)CSc2ncc(-c3ccc(F)cc3)n2Cc2ccco2)cc1,n,n,n,n,n,x,x
CCCCN(C(=O)CSc1nnc(-c2ccccc2)o1)c1c(N)n(CCC)c(=O)[nH]c1=O,n,n,n,x,n,x,x
Cc1cccc(NC(=S)NC(=O)Cc2ccccc2)c1C,x,x,x,24.3,n,33.8,n
COc1cccc(NC(=S)NC(=O)Cc2ccc(Cl)cc2)c1,n,n,n,34.8,n,64.2,40.7
CN1CCN(c2ccc(C(F)(F)F)cc2NC(=O)Nc2ccccc2)CC1,n,n,n,62,n,43,49
CC(C)c1cc(N2CCN(C(=O)c3ccco3)CC2)n2c(nc3ccccc32)c1C#N,n,n,n,25,n,n,n
COc1ccc(OC)c(-c2nn(-c3ccccc3)cc2C(=O)N2CCc3ccccc3C2)c1,n,n,n,x,n,x,x
CCCCCCCCN1C(=O)[C@@H](CC(=O)NCCCN2CCCC2=O)C[C@@]2(C(=O)OC)C1=C[C@H](C(C)(C)C)O[C@@H]2C,x,x,x,x,n,x,x
O=C(O)CC(NC(=O)C1c2ccccc2Oc2ccccc21)c1ccc(Cl)cc1 (centres undefined),n,n,n,34.9,n,n,n
CSc1ncccc1C(=O)Nc1ccc2nc(C)sc2c1,n,n,n,n,n,x,x
Cc1ccc(NC(=O)C2CCCN2S(=O)(=O)c2ccc(-c3ccc(=O)[nH]n3)s2)c(C)c1 (centres undefined),n,n,n,n,n,x,x
COc1ccc2c(c1)C(C)=CC(C)(C)N2S(=O)(=O)c1ccc(NC(C)=O)cc1,n,n,n,24,n,32,44
O=C(C(=O)N1CCN(S(=O)(=O)c2cccc3ccccc23)CC1)c1cccc(C(F)(F)F)c1,x,x,x,x,n,x,x
CC(C)NC(=O)C1CCCN(S(=O)(=O)c2cccs2)C1 (centres undefined),n,n,n,n,n,x,x
COc1ccc2c(c1)C(C)CC(C)(C)N2C(=O)CSc1nc2ccccc2s1 (centres undefined),n,n,n,22,n,26,54
O=C(NC(NC(=S)Nc1c(Cl)cccc1Cl)C(Cl)(Cl)Cl)OCc1ccccc1 (centres undefined),n,n,n,27,n,26,44
Cc1ccc(Sc2c(C(=O)Nc3ccc(F)cc3F)c(C(F)(F)F)nn2C)cc1,n,n,n,n,n,x,x
Nc1c(C(=O)NCC2CCCO2)sc2nc3c(c(-c4ccco4)c12)CC/C3=C\c1ccco1 (centres undefined),x,x,x,n,n,x,x
O=C(CCCCC(=O)OCC1COCO1)OCC1COCO1 (centres undefined),x,x,x,x,n,x,x
COc1ccccc1-c1nnc2sc(COc3ccc(F)cc3)nn12,n,n,n,42,n,n,52
COc1ccccc1NC(=S)NC(=O)Cc1ccc(Cl)cc1,n,n,n,53.5,n,30.9,36.7
O=C(OC1C2CCC1C1CN(CCc3ccccc3)CC12)c1ccccc1 (centres undefined),n,n,n,42.4,n,42.1,23.7
CCc1ccc(CNC(=O)CCCn2c(=O)c3cccn3c3cccnc32)cc1,n,n,n,n,n,x,x
Cc1cc(NCc2ccccc2)nc(N2CCOCC2)n1,n,n,n,n,n,x,x
SMILES,OX1R antag-1,OX1R antag-2,CHO parental Ca,GPR7 antag,GalR3 antagonist,GPR7 antag cf,MCHR1 antag
COc1cccc(NC(=O)C2(C)CCN2C(=O)CCc2ccc(Cl)cc2Cl)c1 (centres undefined),x,x,x,x,n,x,x
CSc1nc2c(c(=O)[nH]1)C(c1cccc(Br)c1)CC(=O)N2 (centres undefined),n,n,n,n,n,x,x
CCOC(=O)C1=C(COC(=O)Cc2ccc(OC)c(OC)c2)NC(=O)NC1C (centres undefined),n,n,n,x,n,x,x
Nc1nonc1C(=O)NCCNCc1ccccc1OCc1ccccc1F,n,n,n,29,n,36,33
CN(C)/C=C/c1c([N+](=O)[O-])c2ccc(O)cc2n1-c1ccccc1,n,n,n,n,n,x,x
COc1ccc(C=C2SC(=O)NC2=O)cc1OC,x,x,x,x,n,x,x
CCOC(=O)N/N=C/c1cn(CCCOc2ccccc2)c2ccccc12,n,n,n,27.4,n,n,43.6
c1ccc(OCCSc2nnnn2-c2ccccc2)cc1,n,n,n,31,n,n,35
O=C(C1CCCC1)N1CCN=C1SCc1cccc([N+](=O)[O-])c1,n,n,n,n,n,x,x
CC1CCc2nc3ccc(S(=O)(=O)N4CCC(C(=O)NC(C)c5ccccc5)CC4)cc3c(C(=O)O)c2C1 (centres undefined),n,n,n,n,n,x,x
Clc1ccc2c(c1)C(N1CCNCC1)Cc1ccccc1S2 (centres undefined),n,n,n,28,x,53,65
O=C(N/N=C/c1ccccc1[N+](=O)[O-])c1cccs1,n,n,n,n,n,x,x
CCOC(=O)c1nn(-c2ccc(C)c(Cl)c2)c(=O)c(C#N)c1C,n,n,n,n,n,x,x
COc1ccc(C(=S)N2CCNCC2)cc1,n,n,n,n,n,x,x
COc1ccc(CN2CCN(CC(O)Cn3c4ccccc4c4ccccc43)CC2)cc1 (centres undefined),n,n,n,23,n,47,68
COc1ccc(CN2C(=O)c3ccccc3C2C(=O)NC2CCCCCC2)c(OC)c1 (centres undefined),x,x,x,32.7,n,n,34.4
O=C(NCc1cccnc1)c1ccc(COc2cccc3ccccc23)o1,n,n,n,32,n,44,43
Cn1c(Cn2c(=O)sc3ccccc32)nnc1SCc1ccccn1,n,n,n,n,n,x,x
O=C(c1cccc(Cl)c1)N1CCN(C2CCCCC2)CC1,n,n,n,50,n,n,n
CN(CC(=O)Nc1cccc(C(F)(F)F)c1)Cc1ccccc1,n,n,n,26,n,24,35
Cc1ccc(C)c(C(=O)c2ccccc2NC(=O)c2ccccn2)c1,n,n,n,n,n,x,x
COc1ccc2c(c1)C(=O)N(c1ccccc1)C(=O)C2,n,n,n,28,n,n,n
O=C(c1cccc([N+](=O)[O-])c1)N1CCN(c2cccc(Cl)c2)CC1,n,n,n,23,n,31,24
CC(=O)c1ccc(NC(=O)C(C)OC(=O)/C=C/c2ccco2)cc1 (centres undefined),n,n,n,x,n,x,x
CCS(=O)(=O)N1CCN(CC(=O)NC2CCCCC2)CC1,n,n,n,n,n,x,x
CCN(CC(=O)NCc1ccc(Cl)cc1)C(=O)/C=C/c1ccc(Cl)c([N+](=O)[O-])c1,n,n,n,n,n,x,x
CNCCC(Oc1ccc(C(F)(F)F)cc1)c1ccccc1 (centres undefined),n,n,n,n,n,x,x

# From PubChem BioAssay
